How the values were obtained:
NCD-WT mice = experiment: Liver glycogen content in NCD-WT mice; format: in vivo, mouse
CST-KO mice = experiment: Liver glycogen content in NCD-CST-KO mice; format: in vivo, mouse; settings: fed state, insulin 30 min, Figure 4B
mice = experiment: Plasma counterregulatory hormones; format: in vivo, mouse; settings: NCD-WT mice; acute insulin for 30 minutes; n = 7; Figure 2B,C
PI3-kinase = experiment: PI-3-kinase activity in anti-p85 immunoprecipitates of hepatocytes; format: cell-based, mouse; settings: CST 100 nM for 1 hour, insulin 10 nM for 10 minutes, Figure 6E
Summary of the method: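 Mouse hepatocytes were left untreated or exposed to CST (100 nM, 1 hr) or insulin (10 nM, 10 min), then lysed. Anti-p85 immunoprecipitates were washed and assayed with phosphatidylinositol substrate and γ-32P-ATP. Labelled lipids were extracted, mixed with reference lipids and separated by TLC (CHCl3–MeOH–H2O–NH4OH (25%), 45:35:8.5:1.5). PI3P was detected by autoradiography.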

IR, IRS-1, mTOR, AKT = experiment: Immunoblotting of phosphorylation signals in primary hepatocytes; format: cell-based, mouse; settings: cultured hepatocytes; immunoblot; n = 3; Figure 6A–D
GSK-3β = experiment: Immunoblotting of GSK-3β in liver; format: in vivo, mouse; settings: liver of fasted NCD-WT and DIO-WT mice; immunoblot; n = 4; Figure 9A,B

insulin
effect on liver glycogen level (NCD-WT mice; fasted NCD-WT mice, insulin 30 minutes, CST 2 μg/g body weight acute (1 hour) and chronic (10–15 days), Figure 1A,C,D): restored glycogen level | fold increase in hepatic glycogen content (NCD-WT mice; fasted lean mice, CST or insulin alone): > fivefold | effect on hepatic glycogen content (CST-KO mice): failed to increase | effect on plasma noradrenaline and adrenaline levels (mice): raised plasma noradrenaline and adrenaline levels only in the fasted state | effect on PI3-kinase activity (PI3P formation) (PI3-kinase): stimulated PI3-kinase activity | effect on tyrosine phosphorylation of IR and IRS-1 (IR, IRS-1, mTOR, AKT): stimulated tyrosine phosphorylation | effect on GSK-3β Ser9 phosphorylation (GSK-3β): increased GSK-3β Ser9 phosphorylation

— article PMC10754386 (Acta physiologica (Oxford, England), 2022)
